According to ChEMBL document CHEMBL1240389, “In vitro and in vivo activities of the novel anticytomegalovirus compound AIC246” (Antimicrob Agents Chemother, 2010):
Calls of active or inactive are those of the source. No cut-off for these calls is given here.

Legend:
Human betaherpesvirus 5 [1] = test: Antiviral activity against 1 MOI human cytomegalovirus AD169 infected in NHDF after 7 days by GFP-based fluorescent reduction assay; format: functional, organism-based; conditions: Human betaherpesvirus 5, AD169, NHDF, 168 h
Procedure, shortened: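 NHDF cells (1.5 × 10⁴/well) infected with GFP-expressing HCMV AD169 at increasing MOI (0.003 to 1); after adsorption inoculum replaced, compound added in serial 3-fold dilutions, at least duplicate. 7 days at 37°C, medium swapped for PBS, GFP units read by CCD camera. EC₅₀ = 50% GFPU reduction versus no-drug virus control by nonlinear regression; at least triplicate experiments.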

Human betaherpesvirus 5 [2] = test: Antiviral activity against human cytomegalovirus AD169 infected in NHDF assessed as inhibition of virus replication at 50 nM after 96 hrs by fluorescence assay; format: functional, organism-based
Human betaherpesvirus 5 [3] = test: Antiviral activity against 0.01 MOI human cytomegalovirus AD169 infected in NHDF after 7 days by GFP-based fluorescent reduction assay; conditions: Human betaherpesvirus 5, AD169, NHDF, 168 h
Human betaherpesvirus 5 [4] = test: Antiviral activity against 0.1 MOI human cytomegalovirus AD169 infected in NHDF after 7 days by GFP-based fluorescent reduction assay; format: functional, organism-based; conditions: Human betaherpesvirus 5, AD169, NHDF, 168 h
Procedure, shortened: (§1)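 NHDF cells (1.5 × 10⁴/well) infected with GFP-expressing HCMV AD169 at the stated MOI (range 0.003 to 1 tested). After adsorption the inoculum was replaced, and compound was added in 3-fold serial dilutions, each at least in duplicate. Cells were incubated 7 days at 37°C, then GFP units were read by CCD camera in PBS. EC₅₀ was taken as the % GFPU reduction versus no-drug control. At least triplicate experiments.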

Human betaherpesvirus 5 [5] = test: Antiviral activity against human cytomegalovirus infected in NHDF after 7 days by GFP-based fluorescent reduction assay; format: functional, organism-based; conditions: Human betaherpesvirus 5, NHDF, 168 h
Procedure, shortened: (§2)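 Fibroblasts of the stated type (1.5 × 10⁴/well) infected with GFP-expressing recombinant AD169 (HCMV-GFP MOI 0.1 or RV-HG MOI 0.2 to 0.5). After adsorption the inoculum was replaced, with 3-fold serial compound dilutions at least in duplicate, and 7 days at 37°C. GFP units were read by CCD camera in PBS. EC₅₀ was derived from GFPU reduction versus untreated infected wells; at least triplicate runs.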

Human betaherpesvirus 5 [6] = test: Antiviral activity against human cytomegalovirus RV-HG infected in NHDF after 7 days by GFP-based fluorescent reduction assay; format: functional, organism-based; conditions: Human betaherpesvirus 5, RV-HG, 168 h
Procedure, shortened: (§3)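 Incubated 7 days at 37°C, medium swapped for PBS, GFP units read by CCD-camera fluorescence imager. EC50/EC90 from % GFPU reduction versus untreated infected wells by nonlinear regression; at least triplicate experiments.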

Human betaherpesvirus 5 [7] = test: Antiviral activity against human cytomegalovirus isolate E16415S infected in NHDF assessed as inhibition of virus-induced cytopathic effect after 6 to 7 days by giemsa staining; format: functional, organism-based; conditions: Human betaherpesvirus 5, isolate E16415S
Procedure, shortened: (§4)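 Cell-associated virus (infected NHDF cells) used as inoculum, at MOI 0.001 to 0.002, mixed with uninfected NHDF (1 × 10⁴ to 3 × 10⁴ cells/well). Compound was added in 2-fold serial dilutions, final 250 to 0.00005 μM, in duplicates. Incubation was 6 to 7 days at 37°C, followed by Giemsa/formalin staining and visual CPE scoring. EC₅₀ is 50% CPE inhibition versus untreated infected control; at least two independent experiments.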

Human betaherpesvirus 5 [8] = test: Antiviral activity against human cytomegalovirus isolate La infected in NHDF assessed as inhibition of virus-induced cytopathic effect after 6 to 7 days by giemsa staining; format: functional, organism-based; conditions: Human betaherpesvirus 5, isolate La
Procedure, shortened: (§5)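 NHDF cells (1 × 10⁴/well) mixed with cell-free virus (MOI 0.03) or with infected-cell suspension (MOI 0.001 to 0.002). Compound was added from DMSO stocks in 2-fold serial dilutions, final 250 to 0.00005 μM, in duplicates. Plates were incubated 6 to 7 days at 37°C or until 100% CPE in virus control, then fixed and stained with Giemsa/formalin and scored microscopically. EC₅₀ is 50% CPE inhibition versus untreated infected control.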

Human betaherpesvirus 5 [9] = test: Antiviral activity against human cytomegalovirus isolate Se infected in NHDF assessed as inhibition of virus-induced cytopathic effect after 6 to 7 days by giemsa staining; format: functional, organism-based; conditions: Human betaherpesvirus 5, isolate Se; procedure, shortened: as §5
Human betaherpesvirus 5 [10] = test: Antiviral activity against human cytomegalovirus infected in NHLF after 7 days by GFP-based fluorescent reduction assay; format: functional, organism-based; conditions: Human betaherpesvirus 5, 168 h; procedure, shortened: as §2
Human betaherpesvirus 5 [11] = test: Antiviral activity against human cytomegalovirus AD169 infected in NHDF after 7 days by GFP-based fluorescent reduction assay; format: functional, organism-based; conditions: Human betaherpesvirus 5, AD169, NHDF, 168 h; procedure, shortened: as §3
Human betaherpesvirus 5 [12] = test: Antiviral activity against human cytomegalovirus infected in HEL299 cells after 7 days by GFP-based fluorescent reduction assay; format: functional, organism-based; conditions: Human betaherpesvirus 5, HEL 299, 168 h; procedure, shortened: as §2
Human betaherpesvirus 5 [13] = test: Antiviral activity against 0.03 MOI human cytomegalovirus AD169 infected in NHDF after 7 days by GFP-based fluorescent reduction assay; format: functional, organism-based; conditions: Human betaherpesvirus 5, AD169, NHDF, 168 h; procedure, shortened: as §1
Human betaherpesvirus 5 [14] = test: Antiviral activity against human cytomegalovirus AD169 infected in NHDF assessed as inhibition of virus-induced cytopathic effect after 6 to 7 days by giemsa staining; format: functional, organism-based; conditions: Human betaherpesvirus 5, AD169, NHDF; procedure, shortened: as §5
Human betaherpesvirus 5 [15] = test: Antiviral activity against ganciclovir-resistant human cytomegalovirus isolate E17251S infected in NHDF assessed as inhibition of virus-induced cytopathic effect after 6 to 7 days by giemsa staining; format: functional, organism-based; conditions: Human betaherpesvirus 5, isolate E17251S; procedure, shortened: as §4
Human betaherpesvirus 5 [16] = test: Antiviral activity against human cytomegalovirus Davis xenograft mouse model assessed as reduction of viral load administered via oral gavage QD for 9 days measured post last dose; format: functional; conditions: Human betaherpesvirus 5, Davis, 216 h
Procedure, shortened: (§6)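 NOD SCID mice (18 to 25 g) implanted subcutaneously (dorsoscapular) with Gelfoam sponges seeded with 1 × 10⁶ NHDF cells infected with strain Davis (MOI 0.03), bFGF-treated. From 4 h post-transplant, dosed orally by gavage once daily for 9 days in 2% DMSO/0.5% methylcellulose-PBS, 10 ml/kg. Implants then collagenase-digested; recovered cells titrated by plaque assay on NHDF (PFU/ml).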

Human betaherpesvirus 5 [17] = test: Antiviral activity against 0.003 MOI human cytomegalovirus AD169 infected in NHDF after 7 days by GFP-based fluorescent reduction assay; format: functional, organism-based; conditions: Human betaherpesvirus 5, AD169, NHDF, 168 h; procedure, shortened: as §1
Human betaherpesvirus 5 [18] = test: Antiviral activity against ganciclovir-resistant human cytomegalovirus isolate 1947R infected in NHDF assessed as inhibition of virus-induced cytopathic effect after 6 to 7 days by giemsa staining; format: functional, organism-based; conditions: Human betaherpesvirus 5, isolate 1947R; procedure, shortened: as §4
Human betaherpesvirus 5 [19] = test: Antiviral activity against human cytomegalovirus isolate Ba infected in NHDF assessed as inhibition of virus-induced cytopathic effect after 6 to 7 days by giemsa staining; format: functional, organism-based; conditions: Human betaherpesvirus 5, isolate Ba; procedure, shortened: as §5
Human betaherpesvirus 5 [20] = test: Antiviral activity against human cytomegalovirus Davis xenograft mouse model assessed as reduction of viral load at 10 to 100 mg/kg, po QD for 9 days measured post last dose; format: functional, organism-based; procedure, shortened: as §6
Human betaherpesvirus 5 [21] = test: Antiviral activity against human cytomegalovirus AD169 infected in NHDF at 50 nM treated after 57 hrs postinfection measured after 7 days by GFP-based fluorescent reduction assay; format: functional, organism-based
Human betaherpesvirus 5 [22] = test: Antiviral activity against human cytomegalovirus infected in human HS27 cells after 7 days by GFP-based fluorescent reduction assay; format: functional, organism-based; conditions: Human betaherpesvirus 5, HS27, 168 h
Procedure, shortened: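 GFP reduction assay run in HS27 foreskin fibroblasts instead of NHDF, infected with AD169-GFP; compounds in 3-fold serial dilutions, 7 days at 37°C, GFP units read by camera-based fluorescence detector after PBS exchange. EC50 from % GFPU reduction versus drug-free infected control; at least triplicate experiments.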

Human betaherpesvirus 5 [23] = test: Antiviral activity against human cytomegalovirus isolate 472 infected in NHDF assessed as inhibition of virus-induced cytopathic effect after 6 to 7 days by giemsa staining; format: functional, organism-based; conditions: Human betaherpesvirus 5, isolate 472, NHDF; procedure, shortened: as §5
Human betaherpesvirus 5 [24] = test: Antiviral activity against human cytomegalovirus infected in human fibroblast assessed as decrease in infectious foci size at 50 nM after 5 days by DAPI staining; format: functional, organism-based
Procedure, shortened: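 Late-stage infected fibroblasts (strictly cell-associated clinical isolate) cocultured with excess uninfected fibroblasts for 5 days with or without 50 nM drug. Methanol-fixed; IE antigen detected by indirect immunofluorescence (mAb E13, Cy3 secondary), nuclei DAPI-counterstained. Quadruplicate; mean infected cells per focus counted.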

Human betaherpesvirus 5 [25] = test: Antiviral activity against human cytomegalovirus AD169 infected in NHDF at 10 times EC50 treated postinfection and measured after 7 days by GFP-based fluorescent reduction assay
Human betaherpesvirus 5 [26] = test: Antiviral activity against human cytomegalovirus infected in human MRC5 cells after 7 days by GFP-based fluorescent reduction assay; format: functional, organism-based; conditions: Human betaherpesvirus 5, MRC5, 168 h
Procedure, shortened: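 MRC5 fibroblasts (1.5 × 10⁴/well) infected with GFP-expressing HCMV AD169; inoculum removed after adsorption, compound in serial 3-fold dilutions, at least duplicate. 7 days at 37°C, then PBS and GFP units read by CCD camera. EC₅₀ = 50% GFPU reduction versus no-drug virus control by nonlinear regression; mean ± SD of independent experiments.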

Human betaherpesvirus 5 [27] = test: Antiviral activity against human cytomegalovirus Davis infected in NHDF assessed as inhibition of virus-induced cytopathic effect after 6 to 7 days by giemsa staining; format: functional, organism-based; conditions: Human betaherpesvirus 5, Davis; procedure, shortened: as §5
[28] = system: Human herpesvirus 5 strain AD169; test: Antiviral activity against ganciclovir-resistant human cytomegalovirus AD169 UL97 M460I infected in NHDF assessed as inhibition of virus-induced cytopathic effect after 6 to 7 days by giemsa staining; format: functional, organism-based; conditions: Human betaherpesvirus 5, UL97 M460I; procedure, shortened: as §5
Human betaherpesvirus 5 [29] = test: Antiviral activity against human cytomegalovirus AD169 infected in NHDF assessed as inhibition of virus replication at 50 nM measured after 24 to 72 hrs of compound wash by fluorescence assay; format: functional, organism-based
Human betaherpesvirus 5 [30] = test: Antiviral activity against 0.3 MOI human cytomegalovirus AD169 infected in NHDF after 7 days by GFP-based fluorescent reduction assay; format: functional, organism-based; conditions: Human betaherpesvirus 5, AD169, NHDF, 168 h; procedure, shortened: as §1
Human betaherpesvirus 5 [31] = test: Antiviral activity against human cytomegalovirus AD169 infected in NHDF at 11 uM treated after 57 hrs postinfection measured after 7 days by GFP-based fluorescent reduction assay; format: functional, organism-based

COc1cccc(N2CCN(C3=Nc4c(F)cccc4[C@H](CC(=O)O)N3c3cc(C(F)(F)F)ccc3OC)CC2)c1 [LETERMOVIR]
EC50 (Human betaherpesvirus 5 [1]): 4.2 nM
Activity (Human betaherpesvirus 5 [2]): Active
EC50 (Human betaherpesvirus 5 [3]): 1.5 nM
EC50 (Human betaherpesvirus 5 [4]): 3.4 nM
EC50 (Human betaherpesvirus 5 [5]): 3.5 nM
EC50 (Human betaherpesvirus 5 [6]): 4.9 nM
EC90 (Human betaherpesvirus 5 [6]): 7.1 nM
EC50 (Human betaherpesvirus 5 [7]): 2.6 nM
EC50 (Human betaherpesvirus 5 [8]): 3.4 nM
EC50 (Human betaherpesvirus 5 [9]): 3.1 nM
EC50 (Human betaherpesvirus 5 [10]): 5 nM
EC50 (Human betaherpesvirus 5 [11]): 3.8 nM
EC90 (Human betaherpesvirus 5 [11]): 5.1 nM
EC50 (Human betaherpesvirus 5 [12]): 3.5 nM
EC50 (Human betaherpesvirus 5 [13]): 2.9 nM
EC50 (Human betaherpesvirus 5 [14]): 5 nM
EC50 (Human betaherpesvirus 5 [15]): 6.1 nM
ED50 (Human betaherpesvirus 5 [16]): 3 mg/kg/day
ED90 (Human betaherpesvirus 5 [16]): 8 mg/kg/day
EC50 (Human betaherpesvirus 5 [17]): 1.3 nM
EC50 (Human betaherpesvirus 5 [18]): 2.3 nM
EC50 (Human betaherpesvirus 5 [19]): 5.8 nM
inhibition (Human betaherpesvirus 5 [20]): Active
Activity (Human betaherpesvirus 5 [21]): inactive
EC50 (Human betaherpesvirus 5 [22]): 5.6 nM
EC50 (Human betaherpesvirus 5 [23]): 1.8 nM
Activity (Human betaherpesvirus 5 [24]): Active
Activity (Human betaherpesvirus 5 [25]): Active
EC50 (Human betaherpesvirus 5 [26]): 4.5 nM
EC50 (Human betaherpesvirus 5 [27]): 4 nM
EC50 [28]: 3.9 nM
Activity (Human betaherpesvirus 5 [29]): Active
EC50 (Human betaherpesvirus 5 [30]): 3.6 nM

CC(C)[C@H](N)C(=O)OCC(CO)OCn1cnc2c(=O)[nH]c(N)nc21 (stereo partly drawn) [VALGANCICLOVIR]
ED50 (Human betaherpesvirus 5 [16]): 16 mg/kg/day
ED90 (Human betaherpesvirus 5 [16]): > 100 mg/kg/day
inhibition (Human betaherpesvirus 5 [20]): Active

CN(C)c1cccc2c(S(=O)(=O)Nc3ccc(NC(=O)C(C)(C)CO)cc3)cccc12
Activity (Human betaherpesvirus 5 [25]): Active
Activity (Human betaherpesvirus 5 [31]): inactive
